Measured values from ChEMBL document CHEMBL5724801, “EUbOPEN Chemogenomics Library - Multiplex” (2024).
Where “and” joins values, the source holds several entries; their conditions need not be identical. Identical values can stand only once.

Test system: U2OS
Assay: Multiplex assay against U2OS
Assay type: toxicity, cell-based
Settings: human
In short: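 At seeding, live cells were stained with Hoechst33342, BioTracker Green Microtubule Cytoskeleton Dye, MitoTracker Red and Annexin V Alexa Fluor 680. After compound addition they were imaged on a CQ1 microscope at 37°C and 5% CO2, and CellPathfinder machine-learning gating sorted them into Hoechst high-intensity objects or normal cells, with normal cells further split into healthy, pyknosed or fragmented nuclei and pyknosed cells into mitotic or apoptotic. Tubulin, mitochondrial-mass and membrane-permeability phenotypes are given as per cents of cells with healthy nuclei.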

[1] = 12 h, 1 µM, compound concentration 1 uM
[2] = 12 h, 10 µM, compound concentration 10 uM
[3] = 24 h, 1 µM, compound concentration 1 uM
[4] = 24 h, 10 µM, compound concentration 10 uM
[5] = 48 h, 1 µM, compound concentration 1 uM
[6] = 48 h, 10 µM, compound concentration 10 uM

Cl.O=S(=O)(c1cccc2c(I)cccc12)N1CCCNCC1
Population Apoptotic (%) [1]: 56.67% and 27.27% | Population Fragmented Nuclei (%) [1]: 2.94% and 4.55% | Population Healthy Nuclei (%) [1]: 89.04% and 87.12% | Population Hoechst High Intensity Objects (%) [1]: 0% | Population Membrane Permeable-Phenotype (%) [1]: 1.5% and 1.74% | Population Mitochondria Different-Phenotype (%) [1]: 0.3% and 6.09% | Population Mitotic Cells (%) [1]: 43.33% and 72.73% | Population Normal (%) [1]: 100% | Population Pyknosed Nuclei (%) [1]: 8.02% and 8.33% | Population Tubulin-Different-Phenotype (%) [1]: 1.2% and 0% | Total Cell Count [1]: 374 and 132 | Population Apoptotic (%) [2]: 35.59% and 25% | Population Fragmented Nuclei (%) [2]: 1.04% and 0.7% | Population Healthy Nuclei (%) [2]: 86.75% and 74.13% | Population Hoechst High Intensity Objects (%) [2]: 0% | Population Membrane Permeable-Phenotype (%) [2]: 1.67% and 4.72% | Population Mitotic Cells (%) [2]: 64.41% and 75% | Population Normal (%) [2]: 100% | Population Pyknosed Nuclei (%) [2]: 12.22% and 25.17% | Population Tubulin-Different-Phenotype (%) [2]: 5.73% and 1.89% | Population Apoptotic (%) [3]: 47.27% and 30.77% | Population Fragmented Nuclei (%) [3]: 1.85% and 3.49% | Population Healthy Nuclei (%) [3]: 86.83% and 88.95% | Population Hoechst High Intensity Objects (%) [3]: 0% and 0.58% | Population Membrane Permeable-Phenotype (%) [3]: 1.42% and 0.65% | Population Mitochondria Different-Phenotype (%) [3]: 0% and 4.58% | Population Mitotic Cells (%) [3]: 52.73% and 69.23% | Population Normal (%) [3]: 100% and 99.42% | Population Pyknosed Nuclei (%) [3]: 11.32% and 7.56% | Population Tubulin-Different-Phenotype (%) [3]: 0.47% and 1.96% | Total Cell Count [3]: 486 and 173 | Population Apoptotic (%) [4]: 46.38% and 25% | Population Fragmented Nuclei (%) [4]: 1.31% and 1.69% | Population Healthy Nuclei (%) [4]: 87.4% and 73.6% | Population Hoechst High Intensity Objects (%) [4]: 0% | Population Membrane Permeable-Phenotype (%) [4]: 0.94% and 3.82% | Population Mitotic Cells (%) [4]: 53.62% and 75% | Population Normal (%) [4]: 100% | Population Pyknosed Nuclei (%) [4]: 11.29% and 24.72% | Population Tubulin-Different-Phenotype (%) [4]: 1.87% and 3.05% | Population Apoptotic (%) [5]: 40% and 50% | Population Fragmented Nuclei (%) [5]: 1.92% and 2.4% | Population Healthy Nuclei (%) [5]: 89.6% and 90.07% | Population Hoechst High Intensity Objects (%) [5]: 0% | Population Membrane Permeable-Phenotype (%) [5]: 0.88% and 3.42% | Population Mitochondria Different-Phenotype (%) [5]: 0% and 2.66% | Population Mitotic Cells (%) [5]: 60% and 50% | Population Normal (%) [5]: 100% | Population Pyknosed Nuclei (%) [5]: 8.47% and 7.53% | Population Tubulin-Different-Phenotype (%) [5]: 0.88% and 2.28% | Population Apoptotic (%) [6]: 44.03% and 45.31% | Population Fragmented Nuclei (%) [6]: 1.9% and 3.72% | Population Healthy Nuclei (%) [6]: 82.95% and 72.49% | Population Hoechst High Intensity Objects (%) [6]: 0.1% and 0% | Population Membrane Permeable-Phenotype (%) [6]: 1.26% and 4.62% | Population Mitochondria Different-Phenotype (%) [6]: 0.46% and 7.18% | Population Mitotic Cells (%) [6]: 55.97% and 54.69% | Population Normal (%) [6]: 99.9% and 100% | Population Pyknosed Nuclei (%) [6]: 15.14% and 23.79% | Population Tubulin-Different-Phenotype (%) [6]: 3.21% and 4.62%

Cc1[nH]nc2ccc(-c3cncc(OCC(N)Cc4c[nH]c5ccccc45)c3)cc12 (configuration not stated)
Population Apoptotic (%) [1]: 44.72% and 48.45% | Population Fragmented Nuclei (%) [1]: 8.59% and 11.33% | Population Healthy Nuclei (%) [1]: 46.81% and 24% | Population Hoechst High Intensity Objects (%) [1]: 0% | Population Membrane Permeable-Phenotype (%) [1]: 2.37% and 0% | Population Mitotic Cells (%) [1]: 55.28% and 51.55% | Population Normal (%) [1]: 100% | Population Pyknosed Nuclei (%) [1]: 44.6% and 64.67% | Population Tubulin-Different-Phenotype (%) [1]: 4.73% and 0% | Total Cell Count [1]: 361 and 150 | Population Apoptotic (%) [2]: 65.77% and 68.92% | Population Fragmented Nuclei (%) [2]: 11.37% and 8.4% | Population Healthy Nuclei (%) [2]: 2.49% and 6.87% | Population Hoechst High Intensity Objects (%) [2]: 0% | Population Membrane Permeable-Phenotype (%) [2]: 0% and 22.22% | Population Mitochondria Different-Phenotype (%) [2]: 35.71% and 55.56% | Population Mitotic Cells (%) [2]: 34.23% and 31.08% | Population Normal (%) [2]: 100% | Population Pyknosed Nuclei (%) [2]: 86.15% and 84.73% | Population Tubulin-Different-Phenotype (%) [2]: 42.86% and 33.33% | Total Cell Count [2]: 563 and 262 | Population Apoptotic (%) [3]: 64.71% and 80.2% | Population Fragmented Nuclei (%) [3]: 9.73% and 13.51% | Population Healthy Nuclei (%) [3]: 38.6% and 18.24% | Population Hoechst High Intensity Objects (%) [3]: 0% | Population Membrane Permeable-Phenotype (%) [3]: 3.15% and 3.7% | Population Mitotic Cells (%) [3]: 35.29% and 19.8% | Population Normal (%) [3]: 100% | Population Pyknosed Nuclei (%) [3]: 51.67% and 68.24% | Population Tubulin-Different-Phenotype (%) [3]: 2.36% and 7.41% | Total Cell Count [3]: 329 and 148 | Population Apoptotic (%) [4]: 93.93% and 93.15% | Population Fragmented Nuclei (%) [4]: 7.63% and 5.95% | Population Healthy Nuclei (%) [4]: 4.33% and 7.14% | Population Hoechst High Intensity Objects (%) [4]: 0% | Population Mitochondria Different-Phenotype (%) [4]: 17.65% and 50% | Population Mitotic Cells (%) [4]: 6.07% and 6.85% | Population Normal (%) [4]: 100% | Population Pyknosed Nuclei (%) [4]: 88.04% and 86.9% | Population Tubulin-Different-Phenotype (%) [4]: 35.29% and 16.67% | Total Cell Count [4]: 393 and 168 | Population Apoptotic (%) [5]: 73.68% and 85.57% | Population Fragmented Nuclei (%) [5]: 8.46% and 13.19% | Population Healthy Nuclei (%) [5]: 34.14% and 19.44% | Population Hoechst High Intensity Objects (%) [5]: 0% | Population Mitochondria Different-Phenotype (%) [5]: 1.77% and 10.71% | Population Mitotic Cells (%) [5]: 26.32% and 14.43% | Population Normal (%) [5]: 100% | Population Pyknosed Nuclei (%) [5]: 57.4% and 67.36% | Population Tubulin-Different-Phenotype (%) [5]: 5.31% and 0% | Total Cell Count [5]: 331 and 144 | Population Apoptotic (%) [6]: 96.14% and 98.84% | Population Fragmented Nuclei (%) [6]: 9.73% and 10.67% | Population Healthy Nuclei (%) [6]: 29.2% and 32% | Population Hoechst High Intensity Objects (%) [6]: 0% | Population Membrane Permeable-Phenotype (%) [6]: 12.12% and 29.17% | Population Mitochondria Different-Phenotype (%) [6]: 23.23% and 35.42% | Population Mitotic Cells (%) [6]: 3.86% and 1.16% | Population Normal (%) [6]: 100% | Population Pyknosed Nuclei (%) [6]: 61.06% and 57.33% | Population Tubulin-Different-Phenotype (%) [6]: 14.14% and 16.67% | Total Cell Count [6]: 339 and 150
